Lmaj promast = Leishmania major promastigote growth inhibition; Leishmania major promastigotes, resazurin fluorescence viability; inhibition, % at 10 µM; 200,000 tested, 9% active;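 note: promastigotes grown with compound for 44 hours at 28 °C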
Diaph inh CS = counter-screen for diaphorase-based assays: diaphorase inhibitors and chemical oxidizers; diaphorase resazurin-to-resorufin fluorescence, NADH, 16 min; bacterial (C. kluyveri) enzyme, not human; inhibition, % at 20 µM; 190,000 tested, 0.69% active; AID 1217;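 active = primary screen inhibition at 20 µM above a set limit, cut at about 50% in these data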;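 note: plate controls were DMSO with full reaction for no effect and wells lacking NADH for full effect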
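System: Bacterial diaphorase enzyme (C. kluyveri) | Incubation: 16-min room-temperature incubation before reading | Benchmarks: No-NADH positive control and DMSO neutral control | Measured by: Resorufin fluorescence 544/590 nm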
Diaphorase act = activates diaphorase or chemically reduces, flagging diaphorase assay artifacts; Diaphorase/resazurin coupled assay, resorufin fluorescence, 16 min; active compounds read high; 1 = vehicle wells, 0 = NADH-free wells; activation factor at 20 µM; 190,000 tested, 0.005% active; AID 1229;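 active = diaphorase activity raised at least twofold by the compound at 20 µM; inactive = activation factor below 2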
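Material: bacterial diaphorase enzyme (C. kluyveri); amount: enzyme 0.07 U/mL final; reagent: NADH substrate 0.114 mM plus resazurin dye 0.1 mM, final; doses: single compound dose of 20 µM, 1% DMSO final; timing: 16 min enzyme reaction, ambient temperature; measured by: fluorescence of resorufin, 544 nm excitation, 590 nm emission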
G6PDH CS = inhibits Leuconostoc G6PDH, flagging false hits in G6PDH-based assays; AID 1020; inhibition, % at 5 µM; Purified L. mesenteroides G6PDH, diaphorase/resazurin coupled fluorescence, 45 min; 200,000 tested, 0.12% active
WT yeast gro inh = growth inhibition of WT yeast, mitochondrial fusion screen. mitochondrial fusion phenotypic screen, WT strain. inhibition, % at 10 µM. 190,000 tested, 2.1% active; in the data active = inhibition above about 58%; tested in S. cerevisiae
Numbers without * were called inactive; x = no result shown. Hits are enriched below; roughly 11% of the tested compounds scored in any of these assays. Cut-off read from the data, not from the text of the source, unless noted: active = inhibition above about 50%; inactive = the rest.

SMILES | Lmaj promast | Diaph inh CS | Diaphorase act | G6PDH CS | WT yeast gro inh
Cc1cccc(C)c1-n1cccc1/C=C1/C(=N)N2C(=NC1=O)SN=C2S(C)(=O)=O | -4.8 | 10.5 | 0.9 | 4.4 | 4.1
COC(=O)c1sc(N)c(C(=O)OC)c1COC(=O)C1CC(=O)N(Cc2ccco2)C1 (configuration not stated) | 51.1* | 18.5 | 0.8 | 0.6 | 12.0
Cc1ccc(C)c(N2CCN(C(=S)Nc3ccc4nc(N5CCOCC5)cc(C)c4c3)CC2)c1 | -0.8 | 20.9 | 0.8 | 7.4 | 2.8
CC/C(C)=N/Nc1cccc([N+](=O)[O-])c1 | 95.8* | 9.8 | 0.9 | -12.2 | 67.0*
CCn1c(=O)cc(C(=O)OC)sc1=Nc1ccc(F)c(F)c1 | 86.2* | 23.6 | 0.8 | -1.2 | 1.0
Cc1ccc(Sc2cc(Cl)nc(N)n2)cc1 | -10.8 | 18.9 | 0.8 | 4.7 | 14.0
Cc1ccc(C)c2[nH]c(=O)c(CN(Cc3cccs3)C(=S)NCc3ccco3)cc12 | 70.3* | 12.8 | 0.9 | -11.0 | -9.3
O=C(c1ccc2c(c1)OCO2)N1CCN(c2ccc(C(F)(F)F)cn2)CC1 | 76.3* | 9.9 | 0.9 | 8.7 | 1.8
O=C(O)c1ccc(CSc2nnc(-c3ccncc3)n2-c2ccc(Cl)cc2)cc1 | -0.9 | 4.1 | 1 | 3.4 | 6.2
C/C(CC(=O)Nc1ccc2c(c1)OCO2)=N\NC(=O)C(c1ccccc1)c1ccccc1 | 5.3 | 19.7 | 0.8 | 10.9 | 7.5
COc1ccc(-n2c(COc3cccc4ccccc34)nnc2SCC(=O)NCc2ccco2)cc1 | 98.4* | 27.9 | 0.7 | -0.8 | 34.1
O=C(COC(=O)c1cc(C(F)(F)F)cc(C(F)(F)F)c1)NCc1ccc(Cl)cc1 | 50.3* | 6.9 | 0.9 | 0.2 | -5.3
COC(=O)c1ccccc1NC(=S)N(Cc1ccc2c(c1)OCO2)Cc1cc2ccc(OC)cc2[nH]c1=O | 58.1* | 18.3 | 0.8 | -9.2 | 5.6
CC1=CSC2=NC(=O)/C(=C\c3cccn3-c3ccc([N+](=O)[O-])cc3)C(=N)N12 | 59.9* | -3.3 | 1 | 5.7 | 24.7
Cc1ccc(C)c(N2CCN(C(=S)NC3CCCCC3)CC2)c1 | 57.6* | 0.3 | 1 | 12.9 | 1.2
COc1ccc(-c2csc(NC(=O)C3COc4ccccc4O3)n2)cc1OC (configuration not stated) | 26.9 | 8.6 | 0.9 | 10.0 | 64.9*
CCN(CC)C(=O)CSc1nc2c(sc(=S)n2Cc2ccco2)c(=O)n1-c1ccccc1 | 29.1 | 50.8* | 0.5 | 1.3 | -3.8
COCCCNC(=O)CCCOc1ccccc1 | -7.9 | 3.4 | 1 | 2.0 | -5.8
O=C(O)c1nn2c(C(F)(F)F)cc(-c3cccs3)nc2c1Cl | 8.4 | 12.7 | 0.9 | -6.9 | 1.2
COC(=O)C1=C(C)N(Cc2ccco2)C(=O)N[C@@H]1c1ccccc1 | 3.2 | 15.9 | 0.8 | 16.9 | -3.0
Cc1cccc(N2CCN(C(=O)c3cn(C)c(=O)c4c3c3ccccc3n4C)CC2)c1C | 20.9 | 21.1 | 0.8 | 0.9 | 4.9
Cc1cc(N2CCCCC2)nc2ccc(NC(=O)c3ccc(Br)o3)cc12 | 93.7* | 14.4 | 0.9 | 3.0 | 12.0
Cc1ccc(S(=O)(=O)Nc2ccc(Cl)cc2C(=O)c2ccccc2)cc1 | 5.2 | 9.4 | 0.9 | -4.4 | 41.1
CC1(C)Cc2c(cnn2-c2ccccc2)-c2c1c1ccccc1n2CC(O)CBr (configuration not stated) | 32.5 | 26.8 | 0.7 | -2.7 | 17.9
CN(Cc1ccccc1)c1nc2c(c(=O)[nH]c(=O)n2C)n1CCSc1ncccn1 | -3.4 | x | x | x | x
SMILES | Lmaj promast | Diaph inh CS | Diaphorase act | G6PDH CS | WT yeast gro inh
COc1ccc(C[C@H]2CN3C(=NC[C@@H]3C(C)C)N2C[C@H](C)NC(=O)c2ccc(C)c(Br)c2)cc1 | 67.7* | 17.9 | 0.8 | 4.8 | 9.1
COc1c(OC(C)=O)ccc(/C=C/c2ccc3cccc(OCc4ccccc4)c3n2)c1[N+](=O)[O-] | 62.4* | 19.3 | 0.8 | -22.6 | 9.2
CCOc1ccccc1-n1c(SCC(=O)Nc2nccs2)nnc1-c1ccoc1C | 73.0* | 24.7 | 0.8 | 3.3 | -10.8
FC(F)Sc1ccc(NC(=S)NCc2ccccc2)cc1 | 19.9 | 21.9 | 0.8 | 6.6 | 59.8*
CCOC(=O)CCn1nc(-c2ccc(Cl)cc2)cc1N | 3.7 | 13.9 | 0.9 | -2.9 | 0.5
O=C(CSc1ccccn1)Nc1ccccc1F | -5.8 | 10.1 | 0.9 | 7.5 | -0.3
COc1ccc2cc(CN(CC3CCCO3)S(=O)(=O)c3ccccc3Cl)c(=O)[nH]c2c1 (configuration not stated) | 6.9 | -1.3 | 1 | -1.1 | -11.0
CO[C@H]1C=CO[C@@]2(C)Oc3c(C)c(O)c4c(O)c(c(C=NN5CCN(C)CC5)c(O)c4c3C2=O)NC(=O)C(C)=CC=C[C@H](C)[C@H](O)[C@@H](C)[C@@H](O)[C@@H](C)[C@H](OC(C)=O)[C@@H]1C | 5.9 | 37.2 | 0.6 | 33.6 | 1.4
CS(=O)(=O)N1CCN(c2ccc([N+](=O)[O-])c(NCc3cccnc3)c2)CC1 | 19.4 | -9.3 | 1.1 | 1.1 | 11.7
COc1cc(C)nc(N(C)S(=O)(=O)c2ccccc2Cl)n1 | 9.4 | 17.2 | 0.8 | 0.3 | 13.8
COc1nc(Nc2ccc(-c3nc4ccccc4o3)cc2)nc(N2CCOCC2)n1 | -1.5 | x | x | x | x
COc1ccc(CCC(=O)Nc2ccc(C)c([N+](=O)[O-])c2)cc1 | -0.3 | 9.7 | 0.9 | -6.2 | -13.8
COc1ccc(NC(=O)C(OC(=O)c2ccc([N+](=O)[O-])o2)c2ccccc2)cc1Cl (configuration not stated) | -3.5 | 21.2 | 0.8 | -2.5 | 5.0
Cc1ccc(NC(=O)CSc2ccccn2)cc1S(=O)(=O)N1CCOCC1 | 0.5 | 12.5 | 0.9 | 2.1 | 8.1
Cc1ccccc1NC(=S)NCCc1ccccn1 | -4.3 | 6.6 | 0.9 | 2.1 | -22.4
Cc1ccc(SCc2[nH]nc3c2C(c2ccc(C)o2)C(C#N)=C(N)O3)cc1 (configuration not stated) | 85.9* | 44.6 | 0.6 | 7.2 | 1.2
CC(C)=CCc1c(O)c(CC=C(C)C)c2c(c1O)C(=O)CC(c1ccc(O)cc1)O2 (configuration not stated) | 28.1 | 25.5 | 0.7 | 10.7 | 91.1*
CNC(=S)N(Cc1cccs1)Cc1cc2cc(OC)ccc2[nH]c1=O | 1.2 | 18.1 | 0.8 | -15.8 | 16.0
O=C(N/N=C/c1sc(N2CCCCC2)nc1-c1cccs1)C1CC1 | 68.8* | 6.9 | 0.9 | 7.5 | -7.0
ON/C=N/C(=S)Nc1ncc(C(F)(F)F)cc1Cl | 89.7* | 14.9 | 0.9 | -0.8 | 20.1
CCOc1ccc2[nH]c(=O)c(CN(CCN3CCCC3)C(=S)Nc3ccccc3OCC)cc2c1 | 98.1* | -6.8 | 1.1 | 6.8 | 9.1
CC(=O)Cc1nsc(NC(=O)c2cn(-c3ccccc3)nc2-c2ccc(Br)cc2)n1 | -0.7 | 4.0 | 1 | -1.1 | -15.3
Cc1cccc(-c2noc(CCCC(=O)N3CCOCC3)n2)c1 | -5.4 | 4.7 | 1 | 3.7 | -8.6
CC(=O)NC1C(=O)Nc2c(C)cc(C)cc21 (configuration not stated) | -5.6 | 6.9 | 0.9 | 6.6 | -4.4
CCN(C(=O)CSc1nc(-c2ccccc2)c(-c2ccccc2)[nH]1)C1CCS(=O)(=O)C1 (configuration not stated) | -10.7 | -0.1 | 1 | 9.2 | -2.7
